From ChEMBL document CHEMBL1132451, “Evaluation and biological properties of reactive ligands for the mapping of the glycine site on the N-methyl-D-aspartate (NMDA) receptor” (J Med Chem, 1999)

What was measured:
[1] = target: Glutamate NMDA receptor; Grin1/Grin2b (Rattus norvegicus, UniProt P35439+Q00960); test: Antagonistic activity for suppression of membrane current response elicited by fixed concentration of glycine and glutamate in Xenopus oocyte expressing N-methyl-D-aspartate glutamate receptor 1/2B; format: functional
Chain of Glutamate NMDA receptor; Grin1/Grin2b (Q00960 whole entry, other chains not shown, the tested form may be a part): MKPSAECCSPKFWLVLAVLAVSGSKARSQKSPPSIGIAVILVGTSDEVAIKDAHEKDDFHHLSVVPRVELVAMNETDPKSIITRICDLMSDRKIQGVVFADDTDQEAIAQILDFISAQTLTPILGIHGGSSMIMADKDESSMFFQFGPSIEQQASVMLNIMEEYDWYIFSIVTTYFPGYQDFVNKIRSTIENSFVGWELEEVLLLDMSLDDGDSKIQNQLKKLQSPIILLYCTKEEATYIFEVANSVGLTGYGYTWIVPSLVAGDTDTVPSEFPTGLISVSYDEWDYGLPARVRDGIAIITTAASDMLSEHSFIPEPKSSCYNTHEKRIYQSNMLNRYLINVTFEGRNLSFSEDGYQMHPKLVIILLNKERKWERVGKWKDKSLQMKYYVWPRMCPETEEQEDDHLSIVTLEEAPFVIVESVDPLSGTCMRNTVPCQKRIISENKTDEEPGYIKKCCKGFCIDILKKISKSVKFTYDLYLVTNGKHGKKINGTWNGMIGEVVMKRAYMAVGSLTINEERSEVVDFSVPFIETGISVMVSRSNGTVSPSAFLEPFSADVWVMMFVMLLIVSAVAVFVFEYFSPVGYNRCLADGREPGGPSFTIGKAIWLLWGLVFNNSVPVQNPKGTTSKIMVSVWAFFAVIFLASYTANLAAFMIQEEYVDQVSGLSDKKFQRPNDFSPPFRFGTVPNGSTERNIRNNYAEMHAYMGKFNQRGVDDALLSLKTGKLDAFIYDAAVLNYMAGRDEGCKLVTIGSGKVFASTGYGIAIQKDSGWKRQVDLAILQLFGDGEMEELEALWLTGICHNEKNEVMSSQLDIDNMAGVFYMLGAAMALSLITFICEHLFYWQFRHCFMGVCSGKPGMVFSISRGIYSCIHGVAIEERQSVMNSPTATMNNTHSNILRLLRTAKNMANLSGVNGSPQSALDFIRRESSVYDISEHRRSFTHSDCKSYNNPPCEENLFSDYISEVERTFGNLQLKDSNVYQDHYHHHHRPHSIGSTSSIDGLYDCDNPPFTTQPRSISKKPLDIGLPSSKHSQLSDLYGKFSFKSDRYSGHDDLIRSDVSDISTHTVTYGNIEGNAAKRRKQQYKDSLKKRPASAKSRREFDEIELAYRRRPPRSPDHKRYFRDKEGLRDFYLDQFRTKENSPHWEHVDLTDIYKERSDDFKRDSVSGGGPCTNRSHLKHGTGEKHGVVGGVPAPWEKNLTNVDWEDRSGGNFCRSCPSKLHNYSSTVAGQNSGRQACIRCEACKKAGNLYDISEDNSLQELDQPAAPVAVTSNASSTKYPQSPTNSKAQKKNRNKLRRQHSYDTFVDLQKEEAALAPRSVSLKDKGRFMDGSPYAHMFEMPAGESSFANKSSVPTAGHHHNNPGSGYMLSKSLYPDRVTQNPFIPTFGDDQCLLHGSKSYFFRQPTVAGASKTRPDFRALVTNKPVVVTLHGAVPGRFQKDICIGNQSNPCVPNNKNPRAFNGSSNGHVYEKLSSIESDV
In short: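 Xenopus oocytes expressing cloned NR1A/NR2B, superfused with frog's Ringer (10 mM HEPES, 115 mM NaCl, 0.9 mM CaCl2, 1 mM KCl, pH 7.2) containing 1 μM glycine plus 100 μM glutamate, with increasing antagonist. Washes of 4–6 min between stimulations. IC50 from five-point concentration-inhibition curves, sigmoidal fit, assuming competitive inhibition. Mean (SE) of ≥3 experiments.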

[2] = target: Glutamate receptor ionotropic, NMDA 1 (Rattus norvegicus, UniProt P35439); test: Displacement of [3H]-5-7 dichlorokynurenic acid ([3H]- DCKA) from N-methyl-D-aspartate glutamate receptor glycine site of rat brain membrane homogenate; format: tissue-based
In short: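 Rat brain membranes kept at -80 °C, thawed, washed in HEPES-KOH 50 mM pH 7.5. About 0.1 mg protein incubated 30 min at 4 °C with 20 nM [3H]-DCKA and increasing probe; nonspecific binding with 1 mM glycine. Filtration, then scintillation counting. Logistic fit; Ki by Cheng-Prusoff (KD 35 nM). Mean (SE) of ≥3 experiments.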

IC50 [1] [nM] | Ki [2] [nM] | SMILES
39 | 13.8 | O=C(CCl)Nc1cccc(Oc2cccc(-c3c(O)nc4cc(Cl)ccc4c3O)c2)c1
– | > 1000 | N#[N+]c1ccc2c(O)c(-c3cccc(Oc4ccccc4)c3)c(O)nc2c1
24 | 7.1 | O=C(CCl)Nc1ccccc1Oc1cccc(-c2c(O)nc3cc(Cl)ccc3c2O)c1
18 | 14 | O=c1[nH]c2cc(Cl)ccc2c(O)c1-c1cccc(Oc2ccccc2)c1

The next lines start with the compound.

SMILES | IC50 [1] [nM] | Ki [2] [nM]
O=C(CCl)Nc1c(-c2cccc(Oc3ccccc3)c2)c(=O)[nH]c2cc(Cl)ccc12 | > 100000 | 216
O=C(Oc1c(-c2cccc(Oc3ccccc3)c2)c(=O)[nH]c2cc(Cl)ccc12)c1ccc(S(=O)(=O)F)cc1 | 2410 | 24.2
O=C(CCl)Nc1ccc2c(O)c(-c3cccc(Oc4ccccc4)c3)c(=O)[nH]c2c1 | 38000 | 278
O=C(CCl)Nc1cccc(-c2c(O)c3ccc(Cl)cc3[nH]c2=O)c1 | 155 | 42
O=c1[nH]c2cc(Cl)ccc2c(O)c1-c1cccc(N=C=S)c1 | 200 | 47.6
O=C(CCl)Nc1ccc2c(OC(=O)CCl)c(-c3cccc(Oc4ccccc4)c3)c(=O)[nH]c2c1 | 63000 | 427
O=c1[nH]c2cc(Cl)ccc2c(O)c1-c1cccc(NCCS(=O)(=O)F)c1 | 335 | 24
O=c1[nH]c2cc(Cl)ccc2c(O)c1-c1cccc(Oc2ccccc2NCCS(=O)(=O)F)c1 | 32 | 26.8
O=c1[nH]c2cc(N=C=S)ccc2c(O)c1-c1cccc(Oc2ccccc2)c1 | 24000 | 64.3
